Screening results from PubChem BioAssay.
Only some compounds are listed: those with a hit (about 1.5% of all), similar ones and a draw of the others.
SENP1 FRET inh: human SENP1 catalytic domain inhibitors, primary screen, biochemical, FRET, uHTS | inhibition, % at 10 µM | AID 624204, 2012 | 360,000 tested, 0.21% active | recombinant SENP1 catalytic domain, CyPet-SUMO1-YPet FRET cleavage;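 active = inhibition at least 30% at 10 µM, raw YFP signal under a set limit, fluorescence ratio 0.5 to 1.5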;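 also: 0% = enzyme with DMSO and 100% = no enzyme wells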
Target sequence (Q9P0U3 419-644 limits assumed): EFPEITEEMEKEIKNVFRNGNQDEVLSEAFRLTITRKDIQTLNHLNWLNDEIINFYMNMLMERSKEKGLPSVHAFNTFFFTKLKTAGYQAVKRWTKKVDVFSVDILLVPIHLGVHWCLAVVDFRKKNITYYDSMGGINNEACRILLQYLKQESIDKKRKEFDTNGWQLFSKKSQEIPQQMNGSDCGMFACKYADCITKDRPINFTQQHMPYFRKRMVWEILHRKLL
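Compound: 10 µM single point, 0.5% DMSO; Test system: hSENP1 catalytic domain, recombinant; Timing: 50 min reaction at room temperature; Technique: FRET, CFP and YFP emission; Control set: no-enzyme wells low, DMSO-plus-enzyme wells high control.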
Platelet DG rel: inhibitors of platelet dense granule secretion, primary screen, cell-based, MLPCN, human platelets; human platelet-rich plasma, SFLLRN dense granule ATP release, luminescence; inhibition, %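 (compounds screened at 7.5 µM in platelet-rich plasma)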; 300,000 tested, 0.22% active; AID 1663, 2009;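 active = mean replicate score, as percent of positive control, at or above 50; inconclusive = mean below 50 but at least one replicate at or above 50; inactive = mean and every replicate below 50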
VLA-4 inh: inhibition in human VLA-4 binding assay, primary screen, VLA-4 allosteric modulator project, MLPCN library, flow cytometry, VLA-4 expressing cells; Integrin alpha-4 (Homo sapiens), P13612; 330,000 tested, 0.2% active; inhibition, % (about 7 µM as worked out from the volumes in the protocol); AID 2557, 2010; ligand binding flow cytometry; in the data active = inhibition above about 50%
Myeloid diff 2: induction of myeloid progenitor differentiation, primary screen, cell-based, flow cytometry, MLPCN library | ER-HoxA9 myeloid progenitors, lysozyme-GFP differentiation | calls only at 10 µM | 360,000 tested, 1% active | AID 624256, 2012;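 active = normalized GFP-positive differentiation at or above the plate's own cutoff, the solvent-only control mean plus 3 SD; inconclusive = no clear call, values can overlap the other calls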;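 also: cells exposed to compound for four days before flow analysis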
SENP1 conf: human SENP1 catalytic domain inhibitors, confirmation, biochemical, FRET endpoint, single concentration; inhibition, % at 10 µM; 520 tested, 34% active; AID 651678, 2012; recombinant SENP1, CyPet-SUMO1-YPet FRET cleavage; shares compounds with SENP1 FRET inh; in the data active = inhibition mostly above about 35%, no sharp cut-off; inactive = mostly below about 32%;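 also: 0% = enzyme with DMSO and 100% = no enzyme control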
SENP1 kin conf: human SENP1 catalytic domain inhibitors, confirmation, biochemical, kinetic FRET, single concentration; shares compounds with SENP1 FRET inh; recombinant SENP1, CyPet-SUMO1-YPet FRET kinetic cleavage; inhibition, % at 10 µM; 520 tested, 26% active; AID 651690, 2012; in the data active = inhibition mostly above about 32%, no sharp cut-off; inactive = mostly below about 29%;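 also: 0% = DMSO with enzyme and 100% = no enzyme substrate only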
* hit, by the source's call; i = inactive; ? = inconclusive; . = no result given.

SMILES	SENP1 FRET inh	Platelet DG rel	VLA-4 inh	Myeloid diff 2	SENP1 conf	SENP1 kin conf
Nc1cccc2c1C(=O)c1ccc(Cl)cc1C2=O	30.1*	.	.	i	33.0	16.1
CCOc1cc(/C=C2\SC(=O)N=C2N)ccc1O	31.0*	-5.9	0.4	i	61.1*	45.6*
Cc1cc(O)ccc1N1C(=O)c2cccc3cc([N+](=O)[O-])cc(c23)C1=O	35.7*	-10.3	-3.5	i	13.3	6.4
COc1ccc(O)c(/C=N/n2c(-c3ccco3)csc2=Nc2cccnc2)c1	41.7*	1.5	-9.6	i	29.1*	18.6
Cc1occc1C(=O)N(Cc1nc(-c2ccccc2)no1)C(C)C	3.7	-4.7	3.6	i	.	.
CCN(CC)S(=O)(=O)c1ccc(N2CCOCC2)c(NC(=O)c2ccc(C#N)cc2)c1	35.9*	-6.2	-13.6	i	0.3	8.8
CCCC(NC(=O)Cc1c(C)c2c(cc(C)c3c(C)coc32)oc1=O)C(=O)O (stereo not given)	2.9	1.6	2.1	i	.	.
Cc1nc2ccc(S(=O)(=O)N(C)CC(=O)NCc3ccc(N(C)C)cc3)cc2s1	56.5*	2.7	-1.8	i	14.8	14.5
O=C(NCCSCc1ccccc1)c1ccc(C2SCC(=O)N2Cc2ccccc2)cc1 (stereo not given)	63.1*	-1.1	-7.4	i	44.7*	50.1*
COc1ccccc1NS(=O)(=O)c1cc(NC(=O)c2sccc2C)ccc1N1CCOCC1	0.3	7.5	-0.1	i	.	.
COc1ccccc1-c1noc(CCC(=O)NC2CCCCC2)n1	-0.5	12.2	2.9	i	.	.
CC(C)(C)OC(=O)N/N=C/c1ccc(N2CCOCC2)s1	43.5*	17.7	6.4	i	64.4*	43.4*
CCC(=O)c1ccc(OCC(=O)OCC(=O)NCC2CCCO2)cc1 (stereo not given)	-0.7	-5.6	-2.3	i	.	.
Nn1c(SCC(=O)Nc2ccc(OC(F)F)cc2)nnc1-c1ccco1	1.5	-9.6	-7.2	i	.	.
O=C(O)C1CCCCC1C(=O)NCCCn1ccnc1 (stereo not given)	2.0	-6.4	0.7	i	.	.
O=C(NCCC(=O)N1CCN(S(=O)(=O)c2ccc(Cl)cc2)CC1)Nc1ccccc1	-1.5	.	.	i	.	.
O=C(C[n+]1cccc2ccccc21)c1ccc(Cl)cc1	42.7*	1.4	-130.4	i	4.1	6.3
COc1ccc(-c2nc3ncccn3c2Nc2ccc3c(c2)OCCO3)cc1	32.2*	5.3	.	i	-10.7	6.8
Cc1cccc(C)c1NC(=O)C(C)n1c(-c2ccc(=O)[nH]c2)nc2ccccc21 (stereo not given)	39.7*	.	.	i	37.1	25.4
Cc1ccc(NC(=O)C(Nc2ccccc2)c2ccccc2)cc1 (stereo not given)	2.1	-18.6	-9.4	i	.	.
COc1ccc(-c2oc3ccc(N4CCOCC4)cc3c2C#CCO)cc1	-4.7	0.2	-11.7	i	.	.
O=C(COC(=O)c1nc(Cl)ccc1Cl)c1ccccc1Cl	0.8	-9.3	-2.0	i	.	.
Cc1ccc(S(=O)(=O)CCC(=O)Nc2nnc(-c3ccco3)o2)cc1	-1.0	-15.1	1.2	i	.	.
Fc1ccc(C2=CC(c3cccs3)n3nnnc3N2)cc1 (stereo not given)	33.4*	9.3	-5.3	i	9.5	10.8
CC(C)CCN(C(=O)C1=COCCO1)c1c(N)n(Cc2ccccc2)c(=O)[nH]c1=O	33.7*	0.0	6.1	i	9.3	6.0
SMILES	SENP1 FRET inh	Platelet DG rel	VLA-4 inh	Myeloid diff 2	SENP1 conf	SENP1 kin conf
COc1ccc(-c2cc(C(=O)NCC(c3ccco3)N(C)C)c3ccccc3n2)cc1OC (stereo not given)	-8.0	-1.4	-6.6	i	.	.
CCN(C1CCS(=O)(=O)C1)S(=O)(=O)c1ccc(OC)c(OC)c1 (stereo not given)	-1.4	-4.4	2.4	i	.	.
O=C(CSc1nc(=O)n(CCCN2CCOCC2)c2c1CCC2)Nc1ccc(F)cc1F	1.2	-0.2	5.5	i	.	.
Cc1nc2ccc(NS(=O)(=O)c3c(F)cc(F)cc3Br)cc2s1	43.6*	.	1.4	i	18.4	17.4
COc1ccccc1NC(=O)NNC(=O)CCN1CCOCC1	1.1	8.0	-2.5	i	.	.
COc1cccc(C2C3=C(N=c4s/c(=C\c5cccc(O)c5)c(=O)n42)c2ccccc2CC3)c1OC (stereo not given)	49.5*	-10.6	-46.4	i	26.1	16.8
CC(C)NC(=O)C1(C)CCN1C/C=C/c1ccccc1 (stereo not given)	3.4	.	.	i	.	.
Nc1nc(SCCO)[nH]c(=O)c1NC(=O)c1ccco1	0.0	.	2.5	i	.	.
COc1cccc2c1nc(C)c1cc(C)oc12	-0.1	1.0	3.0	i	.	.
CCOc1cc(/C=C2\SC(=S)N(NS(=O)(=O)c3ccccc3)C2=O)ccc1O	81.6*	11.7	-76.4	i	124.1*	70.1*
Cc1ncc([N+](=O)[O-])n1CC(=O)Nc1ccc(F)cc1F	1.2	16.7	3.1	i	.	.
CCOc1cc(/C=C2\N=C3CCCCCN3C2=O)ccc1O	38.8*	0.9	22.9	i	56.0*	50.5*
COc1ccc(NC(=O)Nc2ccc3c(c2)C(=O)N([C@@H](C)CO)C[C@@H](C)[C@@H](CN(C)S(=O)(=O)c2cccs2)O3)cc1	2.0	.	-1.1	i	.	.
COc1cc(Cn2c3ccc(NC(=O)CCc4ccccc4)cc3c(=O)n2C)ccc1F	32.9*	.	.	?	3.8	4.8
COc1ccc(Br)cc1CN1CCCCCC1	0.6	1.0	25.6	i	.	.
COc1cccc(CNC(=O)Cc2ccc(-c3ccccc3)cc2)c1	55.2*	-0.8	2.5	.	18.1	20.1
Cc1ccc(-c2nc3ncccn3c2NC2CCCCC2)o1	63.1*	2.5	15.1	i	54.0*	36.0
Cc1c(/C=N/Nc2ccc([N+](=O)[O-])cn2)c2ccccc2n1Cc1ccccc1	63.3*	3.6	-51.7	i	6.7	8.6
COC(=O)CSc1nnc(Cc2cc(=O)[nH]c(=O)[nH]2)n1-c1cccc(OC)c1	14.1	-3.4	12.8	i	.	.
O=C(CCc1nc2ccccc2s1)c1ccccc1	-15.0	-8.9	1.8	i	.	.
Brc1cccc(OCCCNC2CCCC2)c1	1.0	-1.0	9.9	i	.	.
CC(NC(=O)CN1CCN(C(=O)c2cccs2)CC1)c1ccc(F)cc1F (stereo not given)	0.3	.	-1.2	i	.	.
COc1ccc(N(Cc2ccccc2)N=O)cc1	1.6	0.3	-5.6	i	.	.
CCN1C(=O)[C@H]2[C@H]3CN=C(SCc4ccc(C#N)cc4)N3[C@@](Cc3ccccc3)(C(=O)OC)[C@H]2C1=O	2.5	.	.	i	.	.
Cc1ccc(C)c(N2CCN(S(=O)(=O)c3c(C(=O)N4CCCCC4)c(C)n(C)c3C)CC2)c1	0.3	-3.5	7.6	i	.	.
